Activity calls are given as the source filed them. No cut-off for these calls is given here.
Key:
Thoracic aorta [1] = assay: Vasorelaxant activity in Wistar rat endothelium thoracic aortic ring assessed as inhibition of 30 mM KCl-induced contraction; assay type: functional, tissue-based
How it was run: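 Rings from adult Wistar rat thoracic aorta, with or without endothelium, under 1.5 g tension in oxygenated physiological solution at 37 °C, pH 7.36. Contraction by 30 mM KCl after 60 min equilibration, then cumulative drug to maximal relaxation. EC50 = concentration giving 50% relaxation of KCl contraction; mean ± sem.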

Homo sapiens [2] = organism: Homo sapiens; assay: Activation of ATP-sensitive potassium channel in vascular smooth muscle cells (unknown origin) assessed as increase in elastin production at 100 uM after 48 hrs by ELISA
Homo sapiens [3] = organism: Homo sapiens; assay: Activation of ATP-sensitive potassium channel in vascular smooth muscle cells (unknown origin) assessed as increase in elastin production after 48 hrs by ELISA
How it was run: (§1)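 Primary aortic smooth muscle cells serum-starved overnight in 1% FCS-DMEM, seeded 25,000 cells/well and adhered overnight. Compounds in DMSO (final <1%) for 48 h, some wells with 10 µM glibenclamide throughout. Controls were DMSO alone, 1 mM minoxidil in water, or diazoxide. Cells fixed in 4% paraformaldehyde, extracellular elastin by anti-elastin ELISA with HRP secondary, read by absorbance. n = 3–4 from different cultures; ANOVA.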

Thoracic aorta [4] = assay: Vasorelaxant activity in Wistar rat thoracic aortic ring assessed as inhibition of 80 mM KCl-induced contraction; assay type: functional, tissue-based
How it was run: (§2)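 Thoracic aorta rings (2–3 mm) from adult Wistar rats, held at 1.5 g tension in Krebs-type solution pH 7.36, 37 °C, O2/CO2 95:5. After 60 min equilibration, contracted with 30 or 80 mM KCl, some with 10 µM glibenclamide. Cumulative drug additions to maximal relaxation; isometric tension by force transducer. Relaxation as % of KCl contraction; EC50 from concentration-response curves; mean ± sem, n experiments.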

Thoracic aorta [5] = assay: Vasorelaxant activity in Wistar rat thoracic aortic ring assessed as inhibition of 30 mM KCl-induced contraction; assay type: functional, tissue-based; how it was run: as §2
Homo sapiens [6] = organism: Homo sapiens; assay: Activation of ATP-sensitive potassium channel in vascular smooth muscle cells (unknown origin) assessed as increase in elastin production at 10 to 100 uM after 48 hrs by ELISA in presence of glibenclamide; how it was run: as §1
Homo sapiens [7] = organism: Homo sapiens; assay: Activation of ATP-sensitive potassium channel in vascular smooth muscle cells (unknown origin) assessed as increase in elastin production at 100 uM after 48 hrs by ELISA; how it was run: as §1
Rattus norvegicus [8] = organism: Rattus norvegicus; assay: Activation of ATP-sensitive potassium channel in Wistar rat pancreatic islets assessed as inhibition of 16.7 mM of glucose-induced insulin secretion by measuring residual insulin secretion at 10 uM after 90 mins relative to control
How it was run: (§3)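 Islets from adult fed Wistar rats, groups of 10. Preincubated 30 min at 37 °C in bicarbonate salt medium with 2.8 mM glucose and 0.5% dialysed albumin, gassed O2/CO2 95:5. Then 90 min at 37 °C in same medium with 16.7 mM glucose plus drug. Insulin by radioimmunoassay against rat insulin standard, expressed as % of drug-free 16.7 mM glucose control.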

Rattus norvegicus [9] = organism: Rattus norvegicus; assay: Activation of ATP-sensitive potassium channel in Wistar rat pancreatic islets assessed as inhibition of 16.7 mM of glucose-induced insulin secretion by measuring residual insulin secretion at 50 uM after 90 mins relative to control; how it was run: as §3
Thoracic aorta [10] = assay: Vasorelaxant activity in Wistar rat thoracic aortic ring assessed as inhibition of KCl-induced contraction in presence of glibenclamide; assay type: functional, tissue-based; how it was run: as §2
Rattus norvegicus [11] = assay: Activation of ATP-sensitive potassium channel in Wistar albino rat assessed as effect on blood glucose at 50 mg/kg, po; assay type: functional, organism-based; set-up: dose 50 mg/kg
How it was run: (§4)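 Adult fed Wistar albino rats, conscious, free access to water and standard pellet diet, held in a small cabinet from 60 min before sampling. Single oral dose in DMSO (0.2 mL) at time zero; controls got DMSO alone. Tail blood drop at 0, 1, 2, 3 and 4 h, glucose by reagent strip and glucometer. Mean ± sem, n = 3 rats.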

Homo sapiens [12] = organism: Homo sapiens; assay: Activation of ATP-sensitive potassium channel in vascular smooth muscle cells (unknown origin) assessed as increase in elastin production at 10 to 100 uM after 48 hrs by ELISA; how it was run: as §1
[13] = Dissociation constant, pKa of the compound by UV-Visible spctrophotometry; assay type: physicochemical
How it was run: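 UV–visible spectra recorded at ambient temperature in borate and phosphate buffers from pH 3 to 10, using neutral and ionic species references in 0.1 N HCl and 0.1 N NaOH. Exact pH measured for each spectrum. pKa calculated by the Albert–Serjeant formula.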

Rattus norvegicus [14] = assay: Hyperglycemic effect in Wistar albino rat assessed as effect on blood glucose at 50 mg/kg, po; assay type: functional, organism-based; set-up: dose 50 mg/kg; how it was run: as §4
Homo sapiens [15] = organism: Homo sapiens; assay: Activation of ATP-sensitive potassium channel in vascular smooth muscle cells (unknown origin) assessed as increase in elastin production at 50 uM after 48 hrs by ELISA
How it was run: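 Primary aortic smooth muscle cells were serum-starved overnight in 1% FCS-DMEM, seeded at 25,000 cells/well and left to adhere overnight. They were then exposed for 48 h in 1% FCS-DMEM to compound in DMSO (final DMSO <1%). Cells were fixed in 4% paraformaldehyde, blocked with 2% BSA, then labelled with anti-elastin antibody (1:1000) and HRP secondary (1:50,000). The reaction was stopped with sulfuric acid and absorbance read. Negative control was DMSO; positive control was 1 mM minoxidil.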

Homo sapiens [16] = organism: Homo sapiens; assay: Activation of ATP-sensitive potassium channel in vascular smooth muscle cells (unknown origin) assessed as increase in elastin production at 10 to 20 uM after 48 hrs by ELISA; how it was run: as §1
Rattus norvegicus [17] = assay: Hypoglycemic effect in Wistar albino rat assessed as effect on blood glucose at 0.25 mg/kg, po; assay type: functional, organism-based; set-up: dose 0.25 mg/kg; how it was run: as §4
Rattus norvegicus [18] = organism: Rattus norvegicus; assay: Activation of ATP-sensitive potassium channel in Wistar rat thoracic aortic ring assessed as rightward shift; assay type: tissue-based; conditions: Aorta; how it was run: as §2

CCCCCNC(=O)NC(=O)c1ccccc1OCc1ccccc1
EC50 (Thoracic aorta [1]): 17.3 µM

CCC(C)NC(=S)NC(=O)c1ccccc1OC (stereo not given)
EC50 (Thoracic aorta [1]): 36.6 µM

COc1ccccc1C(=O)NC(=S)NC(C)C
EC50 (Thoracic aorta [1]): 18.6 µM | Activity (Homo sapiens [2]): 30% | Activity (Homo sapiens [3]): Dose-dependent effect | EC50 (Thoracic aorta [4]): 38.1 µM | EC50 (Thoracic aorta [5]): 15.7 µM | Activity (Homo sapiens [6]): inactive | Activity (Homo sapiens [7]): 30% | Activity (Rattus norvegicus [8]): 90.9% | Activity (Rattus norvegicus [9]): 105% | EC50 (Thoracic aorta [10]): 28.1 µM

COc1ccc(Cl)cc1S(=O)(=O)NC(=S)NCc1ccccc1
EC50 (Thoracic aorta [1]): > 300 µM

CCNC(=O)NC(=O)c1ccccc1OC
EC50 (Thoracic aorta [1]): > 100 µM

CCOc1ccc(Cl)cc1S(=O)(=O)NC(=O)NC(C)C
EC50 (Thoracic aorta [1]): > 300 µM

CCOc1ccc(Cl)cc1S(=O)(=O)NC(=S)NC(C)C
EC50 (Thoracic aorta [1]): > 300 µM

CCCOc1ccccc1C(=O)NC(=S)Nc1ccccc1
EC50 (Thoracic aorta [1]): 16.5 µM | Activity (Rattus norvegicus [11]): inactive | EC50 (Thoracic aorta [4]): 121 µM | EC50 (Thoracic aorta [5]): 12 µM | Activity (Rattus norvegicus [8]): 83.8% | Activity (Rattus norvegicus [9]): 44.9% | EC50 (Thoracic aorta [10]): 64.9 µM

O=C(NCc1ccccc1)NC(=O)c1ccccc1OCc1ccccc1
EC50 (Thoracic aorta [1]): 21.1 µM

CCC(C)NC(=O)NC(=O)c1ccccc1OC (stereo not given)
EC50 (Thoracic aorta [1]): 31.8 µM

CCNC(=S)NC(=O)c1ccccc1OC
Activity (Homo sapiens [12]): inactive | EC50 (Thoracic aorta [1]): 15.2 µM | EC50 (Thoracic aorta [4]): 57.1 µM | EC50 (Thoracic aorta [5]): 17.4 µM | Activity (Rattus norvegicus [8]): 94.1% | Activity (Rattus norvegicus [9]): 99.6% | EC50 (Thoracic aorta [10]): 28.2 µM

COc1ccc(Cl)cc1S(=O)(=O)NC(=O)NC(C)C
EC50 (Thoracic aorta [1]): > 300 µM | pKa [13]: 5.65

COc1ccc(Cl)cc1S(=O)(=O)NC(=O)NC1CCCCC1
EC50 (Thoracic aorta [1]): > 300 µM | pKa [13]: 5.46

CC1=Nc2ccc(Cl)cc2S(=O)(=O)N1 [DIAZOXIDE]
Activity (Rattus norvegicus [14]): Active | EC50 (Thoracic aorta [4]): > 300 µM | Activity (Homo sapiens [15]): 67% | Activity (Rattus norvegicus [8]): 70% | Activity (Rattus norvegicus [9]): 28.8%

CCCOc1ccccc1C(=O)NC(=S)NCc1ccccc1
EC50 (Thoracic aorta [1]): 71.1 µM

CCOc1ccc(Cl)cc1S(=O)(=O)NC(=S)Nc1ccc(F)cc1
EC50 (Thoracic aorta [1]): > 300 µM

CCOc1ccc(Cl)cc1S(=O)(=O)NC(=O)NC1CCCCC1
EC50 (Thoracic aorta [1]): > 300 µM

CCOc1ccc(Cl)cc1S(=O)(=O)NC(=O)Nc1ccccc1
EC50 (Thoracic aorta [1]): > 300 µM

COc1ccc(Cl)cc1S(=O)(=O)NC(=S)NC(C)C
EC50 (Thoracic aorta [1]): > 300 µM | pKa [13]: 5.74

COc1ccccc1C(=O)NC(=O)Nc1ccccc1
EC50 (Thoracic aorta [1]): 26.7 µM

CCNC(=O)NC(=O)c1ccccc1OCc1ccccc1
EC50 (Thoracic aorta [1]): 16.7 µM | EC50 (Thoracic aorta [4]): 36.6 µM | EC50 (Thoracic aorta [5]): 17.2 µM | Activity (Rattus norvegicus [8]): 110% | Activity (Rattus norvegicus [9]): 113% | EC50 (Thoracic aorta [10]): 38 µM | Activity (Homo sapiens [16]): inactive

CCCOc1ccccc1C(=O)NC(=O)Nc1ccccc1
EC50 (Thoracic aorta [1]): 59.6 µM

CCNC(=S)NS(=O)(=O)c1cc(Cl)ccc1OC
EC50 (Thoracic aorta [1]): > 300 µM

COc1ccc(Cl)cc1S(=O)(=O)NC(=O)Nc1ccc(F)cc1
EC50 (Thoracic aorta [1]): > 300 µM

COc1ccccc1C(=O)NC(=S)Nc1ccccc1
EC50 (Thoracic aorta [1]): 34.5 µM

COc1ccccc1C(=O)NC(=O)NC(C)C
EC50 (Thoracic aorta [1]): 91.4 µM

COc1ccc(Cl)cc1S(=O)(=O)NC(=O)Nc1ccccc1
EC50 (Thoracic aorta [1]): > 300 µM | pKa [13]: 4.5

COc1ccc(Cl)cc1C(=O)NCCc1ccc(S(=O)(=O)NC(=O)NC2CCCCC2)cc1
Activity (Rattus norvegicus [17]): Active

COc1ccc(F)cc1S(=O)(=O)NC(=O)NC(C)C
EC50 (Thoracic aorta [1]): > 300 µM | pKa [13]: 5.52

CCOc1ccc(Cl)cc1S(=O)(=O)NC(=S)NCc1ccccc1
EC50 (Thoracic aorta [1]): > 300 µM

O=C(NC(=O)c1ccccc1OCc1ccccc1)NC1CCCCC1
EC50 (Thoracic aorta [1]): 33.8 µM

CCC(C)NC(=O)NC(=O)c1ccccc1OCc1ccccc1 (stereo not given)
EC50 (Thoracic aorta [1]): 12.2 µM | Activity (Homo sapiens [2]): 30% | Activity (Homo sapiens [3]): Dose-dependent effect | Activity (Rattus norvegicus [11]): inactive | EC50 (Thoracic aorta [4]): 45.6 µM | Activity (Rattus norvegicus [18]): Dose-dependent effect | EC50 (Thoracic aorta [5]): 15.3 µM | Activity (Homo sapiens [6]): inactive | Activity (Homo sapiens [7]): 30% | Activity (Rattus norvegicus [8]): 90.1% | Activity (Rattus norvegicus [9]): 21.4% | EC50 (Thoracic aorta [10]): 20.2 µM

O=C(NC(=S)NCc1ccccc1)c1ccccc1OCc1ccccc1
EC50 (Thoracic aorta [1]): > 100 µM

COc1ccccc1C(=O)NC(=S)NCc1ccccc1
EC50 (Thoracic aorta [1]): 47.2 µM

CCCOc1ccccc1C(=O)NC(=O)NC1CCCCC1
EC50 (Thoracic aorta [1]): 58.2 µM

COc1ccccc1C(=O)NC(=O)NC1CCCCC1
EC50 (Thoracic aorta [1]): 35.9 µM

CC(C)NC(=O)NC(=O)c1ccccc1OCc1ccccc1
EC50 (Thoracic aorta [1]): 26.8 µM

COc1ccc(F)cc1S(=O)(=O)NC(=S)NC(C)C
EC50 (Thoracic aorta [1]): > 300 µM
